Experimental data taken from ChEMBL document CHEMBL1130239, “Synthesis and evaluation of (S)-4-(3-(2'-[11C]isopropylamino)-2-hydroxypropoxy) -2H-benzimidazol -2-one ((S)-[11C]CGP 12388) and (S)-4-(3-((1'-[18F]-fluoroisopropyl)amino)-2-hydroxypropoxy) -2H- benzimidazol-2-one ((S)-[18F]fluoro-CGP 12388) for visualization of beta-adrenoceptors with positron …” (J Med Chem, 1997).

What was measured:
[1] = species on record: Rattus norvegicus; experiment: Biodistribution of [18]Fluoro-CGP 12388 (60 minutes post injection) in spleen of male wistar rats; assay type: ADME, organism-based; conditions: in vivo, 1 h
How it was run: (§1)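 Male Wistar rats (200 ± 20 g) under ip pentobarbital (60 mg/kg). Saline given iv <1 min before tracer (controls, n = 4). Tracer (2 MBq, 30 pmol) injected iv in 0.3 mL. Rats killed by heart extirpation at 60 min and tissues dissected; plasma taken by centrifugation (3 min, 1000g). Uptake given as DAR, (cpm/g tissue)/(injected cpm/body weight g), mean ± SD.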

[2] = species on record: Rattus norvegicus; experiment: Biodistribution of [18]Fluoro-CGP 12388 (60 minutes post injection) in kidney of male wistar rats; assay type: ADME, organism-based; conditions: in vivo, 1 h
How it was run: (§2)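 Pentobarbital-anesthetized (60 mg/kg ip) male Wistar rats (200 ± 20 g) received iv saline (n = 4) or 500 μg (±)-propranolol (n = 4) <1 min before 2 MBq (30 pmol) tracer in 0.3 mL. They were killed by heart extirpation at 10 or 60 min. Plasma came from blood centrifuged 3 min at 1000g. Tissue counts are expressed as DAR, mean ± SD.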

[3] = species on record: Rattus norvegicus; experiment: Biodistribution of [18]Fluoro-CGP 12388 (60 minutes post injection) in intestine of male wistar rats; assay type: ADME, organism-based; conditions: in vivo, 1 h; how it was run: as §2
[4] = species on record: Rattus norvegicus; experiment: Biodistribution of [18]Fluoro-CGP 12388 (10 minutes post injection) in red blood cells of male wistar rats; assay type: ADME, organism-based; conditions: in vivo; how it was run: as §2
[5] = species on record: Rattus norvegicus; experiment: Biodistribution of [18]Fluoro-CGP 12388 (10 minutes post injection) in muscle of male wistar rats; assay type: ADME, organism-based, Muscle tissue; conditions: in vivo; how it was run: as §2
[6] = species on record: Rattus norvegicus; experiment: Biodistribution of [18]Fluoro-CGP 12388 (60 minutes post injection) in heart of male wistar rats; assay type: ADME, organism-based; conditions: in vivo, 1 h; how it was run: as §2
[7] = species on record: Rattus norvegicus; experiment: Biodistribution of [18]Fluoro-CGP 12388 (10 minutes post injection) in heart of male wistar rats; assay type: ADME, organism-based; conditions: in vivo; how it was run: as §2
[8] = species on record: Rattus norvegicus; experiment: Biodistribution of [18]Fluoro-CGP 12388 (60 minutes post injection) in lung of male wistar rats; assay type: ADME, organism-based; conditions: in vivo, 1 h; how it was run: as §2
[9] = species on record: Rattus norvegicus; experiment: Biodistribution of {18]Fluoro-CGP 12388 (60 minutes post injection) in liver of male wistar rats; assay type: ADME, organism-based; conditions: in vivo, 1 h; how it was run: as §1
[10] = species on record: Rattus norvegicus; experiment: Biodistribution of [18]Fluoro-CGP 12388 (60 minutes post injection) in bone of male wistar rats; assay type: ADME, organism-based, Bone element; conditions: in vivo, 1 h; how it was run: as §2
[11] = species on record: Rattus norvegicus; experiment: Biodistribution of [18]Fluoro-CGP 12388 (10 minutes post injection) in fat of male wistar rats; assay type: ADME, organism-based, Adipose tissue; conditions: in vivo; how it was run: as §2
[12] = species on record: Rattus norvegicus; experiment: Biodistribution of [18]Fluoro-CGP 12388 (10 minutes post injection) in plasma of male wistar rats; assay type: ADME, organism-based; conditions: in vivo; how it was run: as §2
[13] = species on record: Rattus norvegicus; experiment: Biodistribution of [18]Fluoro-CGP 12388 (10 minutes post injection) in spleen of male wistar rats; assay type: ADME, organism-based; conditions: in vivo; how it was run: as §2
[14] = species on record: Rattus norvegicus; experiment: Biodistribution of [18]Fluoro-CGP 12388 (10 minutes post injection) in cerebellum of male wistar rats; assay type: ADME, organism-based; conditions: in vivo; how it was run: as §2
[15] = species on record: Rattus norvegicus; experiment: Biodistribution of [18]Fluoro-CGP 12388 (60 minutes post injection) in cortex of male wistar rats; assay type: ADME, organism-based; conditions: in vivo, 1 h; how it was run: as §2
[16] = species on record: Rattus norvegicus; experiment: Biodistribution of [18]Fluoro-CGP 12388 (60 minutes post injection) in cerebellum of male wistar rats; assay type: ADME, organism-based; conditions: in vivo, 1 h; how it was run: as §2
[17] = species on record: Rattus norvegicus; experiment: Biodistribution of [18]Fluoro-CGP 12388 (60 minutes post injection) in red blood cells of male wistar rats; assay type: ADME, organism-based; conditions: in vivo, 1 h; how it was run: as §1
[18] = species on record: Rattus norvegicus; experiment: Biodistribution of [18]Fluoro-CGP 12388 (10 minutes post injection) in liver of male wistar rats; assay type: ADME, organism-based; conditions: in vivo; how it was run: as §2
[19] = species on record: Rattus norvegicus; experiment: Biodistribution of [18]Fluoro-CGP 12388 (10 minutes post injection) in trachea of male wistar rats; assay type: ADME, organism-based; conditions: in vivo; how it was run: as §2
[20] = species on record: Rattus norvegicus; experiment: Biodistribution of [18]Fluoro-CGP 12388 (10 minutes post injection) in bone of male wistar rats; assay type: ADME, organism-based, Bone element; conditions: in vivo; how it was run: as §2
[21] = species on record: Rattus norvegicus; experiment: Biodistribution of [18]Fluoro-CGP 12388 (60 minutes post injection) in plasma of male wistar rats; assay type: ADME, organism-based; conditions: in vivo, 1 h; how it was run: as §1
[22] = species on record: Rattus norvegicus; experiment: Biodistribution of [18]Fluoro-CGP 12388 (10 minutes post injection) in lung of male wistar rats; assay type: ADME, organism-based; conditions: in vivo; how it was run: as §2
[23] = species on record: Rattus norvegicus; experiment: Biodistribution of [18]Fluoro-CGP 12388 (60 minutes post injection) in muscle of male wistar rats; assay type: ADME, organism-based, Muscle tissue; conditions: in vivo, 1 h; how it was run: as §1
[24] = species on record: Rattus norvegicus; experiment: Biodistribution of [18]Fluoro-CGP 12388 (10 minutes post injection) in cortex of male wistar rats; assay type: ADME, organism-based; conditions: in vivo; how it was run: as §2
[25] = species on record: Rattus norvegicus; experiment: Biodistribution of [18]Fluoro-CGP 12388 (10 minutes post injection) in kidney of male wistar rats; assay type: ADME, organism-based; conditions: in vivo; how it was run: as §2
[26] = Partition coefficient (logP); assay type: physicochemical; conditions: octanol/water
How it was run: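 50-100 μCi of tracer in 0.1 M phosphate buffer pH 7.4 (5 mL) plus n-octanol (5 mL). Shaken vigorously for 30 min at 37 °C, five mixtures. 100 μL of each layer gamma-counted. log P from the octanol/water count ratio, n = 5. A calculated value was also obtained with Pallas 1.2.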

[27] = species on record: Rattus norvegicus; experiment: Biodistribution of [18]Fluoro-CGP 12388 (10 minutes post injection) in intestine of male wistar rats; assay type: ADME, organism-based; conditions: in vivo; how it was run: as §2
[28] = species on record: Rattus norvegicus; experiment: Biodistribution of [18]Fluoro-CGP 12388 (60 minutes post injection) in fat of male wistar rats; assay type: ADME, organism-based, Adipose tissue; conditions: in vivo, 1 h; how it was run: as §2
[29] = species on record: Rattus norvegicus; experiment: Biodistribution of [18]Fluoro-CGP 12388 (60 minutes post injection) in trachea of male wistar rats; assay type: ADME, organism-based; conditions: in vivo, 1 h; how it was run: as §1

DAR [1]: 0.41
DAR [2]: 0.91
DAR [3]: 0.87
DAR [4]: 0.57
DAR [5]: 0.42
DAR [6]: 0.46
DAR [7]: 1.09
DAR [8]: 0.59
DAR [9]: 0.64
DAR [10]: 0.41
DAR [11]: 0.53
DAR [12]: 0.51
DAR [13]: 1.17
DAR [14]: 0.17
DAR [15]: 0.12
DAR [16]: 0.12
DAR [17]: 0.39
DAR [18]: 1.62
DAR [19]: 0.7
DAR [20]: 0.39
DAR [21]: 0.35
DAR [22]: 1.37
DAR [23]: 0.3
DAR [24]: 0.13
DAR [25]: 7.93
logP [26]: 0.44
DAR [27]: 1.52
DAR [28]: 0.07
DAR [29]: 0.37
Compound: CC(C[18F])NC[C@H](O)COc1cccc2[nH]c(O)nc12 (some centres undefined)
